Measurements pooled from the literature.
Compare with care: the assays were run in different laboratories.
RNMT: mRNA cap guanine-N(7) methyltransferase (RNMT, Homo sapiens, UniProt O43148)
DHFR: Dihydrofolate reductase (DHFR, Homo sapiens, UniProt P00374)
HTR2B: 5-hydroxytryptamine receptor 2B (HTR2B, Homo sapiens, UniProt P41595)

SMILES	target	test	quantity	result
CC(=O)N(CC#Cc1cccc(C(N)=O)c1)C[C@H]1C[C@@H](n2ccc3c(Cl)ncnc32)[C@H](O)[C@@H]1O	RNMT	binding, MST	Kd	> 300000 nM
N#C[C@@]12C[C@@H]1[C@@H](n1cnc3c(N[C@@H](C4CCC4)C4CC4)nc(I)nc31)[C@H](O)[C@@H]2O	5-hydroxytryptamine receptor 2C (HTR2C, Homo sapiens, UniProt P28335)	calcium signal, antagonist	Kb	3.39 nM
Cc1ccc(NC(=S)NN=Cc2ccc(N3CCCCC3)cc2)cc1	DHFR	enzyme activity, inhibitor	IC50	28500 nM
O=C(c1cc(C2CCNC2)[nH]n1)N1CCC(c2cccc(Cl)c2)C1 (stereo not shown)	HTR2B	calcium signal, antagonist	IC50	16500 nM
NC(=O)c1cccc(C#CCN(CC[C@H](N)C(=O)O)C[C@H]2O[C@@H](n3cnc4c(N)ncnc43)[C@H](O)[C@@H]2O)c1	RNMT	binding, MST	Kd	35700 nM
N#C[C@@]12C[C@@H]1[C@@H](n1cnc3c(NC4CCCC4)nc(I)nc31)[C@H](O)[C@@H]2O	HTR2B	ligand displacement, radioligand	Ki	4.27 nM
COc1cccc(NC(=S)NN=Cc2ccc(N3CCCCC3)cc2)c1	DHFR	enzyme activity, inhibitor	IC50	22400 nM
CCc1oc2c([C@H](CO)N(CC)CC)cccc2c1C	Lysophosphatidic acid receptor 1 (LPAR1, Homo sapiens, UniProt Q92633)	G protein activation, agonist	EC50	1.2 nM
Cc1ccc(F)c(O)c1CN1CCN(C2CCCC2O)CC1 (stereo not shown)	HTR2B	calcium signal, antagonist	IC50	134 nM
O=C(O)C1=CC(=C(c2ccc(O)c(C(=O)O)c2)c2ccc(O)c(C(=O)O)c2)C=CC1=O	Guanine nucleotide-binding protein G(i) subunit alpha-3 (GNAI3, Homo sapiens, UniProt P08754)	binding, BLI	Kd	~1600 nM
